Assay results as given in ChEMBL document CHEMBL4619801, “Discovery of Phthalazinone Derivatives as Novel Hepatitis B Virus Capsid Inhibitors” (J Med Chem, 2020).
pIC50: −log10 of the molar value. Activity calls are given as the source filed them. The rule behind the calls is not given here.

Columns and labels:
[1] = Drug level in CD1 mouse liver at 20 mg/kg, po dosed as single administration measured after 8 hrs; format: ADME, organism-based; conditions: read-out: Drug uptake
Method in brief: (§1)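 ICR (CD-1) mice were dosed orally at 20 mg/kg. At set times (1, 3, 8 and 24 h), blood was taken from the heart and portal vein under isoflurane anesthesia and spun to plasma. Livers were removed after portal vein perfusion, rinsed in saline, weighed and homogenized in saline (5 mL/g). Samples were analysed by UPLC–MS/MS in positive electrospray mode.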

[2] = Ratio of drug level in liver to plasma of CD1 mouse at 20 mg/kg, po dosed as single administration measured after 8 hrs; format: ADME, organism-based; method in brief: as §1
Hepatitis B virus [3] = assay: Antiviral activity against HBV infected in human HepG2.2.15 cells assessed as reduction in relaxed circular form of viral DNA at 0.06 to 1 uM incubated for 8 days by Southern blotting analysis; format: functional, organism-based; conditions: HepG2 2.2.15
Method in brief: (§2)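 HepG2.2.15 cells grown in 12-well plates were treated at the indicated concentrations for 8 days. HBV DNA was extracted from intracellular capsids and detected by Southern blot hybridization with a DIG-labeled HBV genomic fragment probe. Relaxed circular (rc) and single-stranded (ss) replication intermediates were read from the blot.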

Hepatitis B virus [4] = assay: Antiviral activity against HBV infected in human HepG2.2.15 cells assessed as reduction in single-stranded form of viral DNA at 0.06 to 1 uM incubated for 8 days by Southern blotting analysis; format: functional, organism-based; conditions: HepG2 2.2.15; method in brief: as §2
Hepatitis B virus [5] = assay: Antiviral activity against HBV infected in human HepG2.2.15 cells assessed as increase in faster-migrating capsids levels at 0.13 to 1 uM by agarose gel electrophoresis method; format: functional, organism-based; conditions: HepG2 2.2.15
Method in brief: (§3)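 HepG2.2.15 cells treated at indicated concentrations for 8 days. Intracellular capsids resolved on 1.8% native agarose gel; capsid mobility compared with untreated cells, and capsid-associated HBV DNA detected in situ.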

Hepatitis B virus [6] = assay: Antiviral activity against HBV infected in human HepG2.2.15 cells assessed as reduction in capsid associated DNAs at 0.13 to 1 uM by agarose gel electrophoresis method; format: functional, organism-based; conditions: HepG2 2.2.15; method in brief: as §3
Hepatitis B virus [7] = assay: Antiviral activity against HBV in AAV8-HBV-transduced Balb/c mouse assessed as reduction in HBV DNA level in plasma at 50 to 150 mg/kg, po BID for 4 weeks; format: functional, organism-based
Method in brief: (§4)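 Male Balb/c mice (6−8 weeks, SPF) given one iv tail-vein injection of recombinant AAV carrying HBV 1.1 genome (10¹¹ viral genome equivalents); after 5 weeks, stably viremic mice dosed orally for 4 weeks. […] Weekly blood sampling; plasma HBV DNA by real-time PCR; Dunnett's test versus vehicle.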

Hepatitis B virus [8] = assay: Antiviral activity against HBV in AAV8-HBV-transduced Balb/c mouse assessed as reduction in HBV DNA level in plasma at 150 mg/kg, po BID for 4 weeks relative to control; format: functional; method in brief: as §4
Hepatitis B virus [9] = assay: Antiviral activity against HBV in AAV8-HBV-transduced Balb/c mouse assessed as reduction in HBV DNA level in plasma at 100 mg/kg, po BID for 4 weeks relative to control; format: functional, organism-based; method in brief: as §4
[10] = Cytotoxicity in human HepG2.2.15 cells assessed as reduction in cell viability incubated for 8 days by MTT assay; format: cell-based, HepG2 2.2.15
Method in brief: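 This was run in the same 8-day HepG2.2.15 cultures. After the medium was removed, MTT was added (final 2.5 mg/mL) for 1 h at 37 °C. Cells were lysed in 10% SDS/50% DMF, pH 7.2, and OD was read at 570 nm to give % cell death. CC50 was averaged with SD from at least two independent determinations.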

Hepatitis B virus [11] = assay: Antiviral activity against HBV infected in human HepG2.2.15 cells assessed as reduction in cytoplasmic HBV-DNA replication incubated for 8 days by real-time PCR analysis; format: functional, organism-based
mouse (Mus musculus) [12] = assay: Half life in mouse at 2 mg/kg, iv dosed as single administration; conditions: in vivo
mouse (Mus musculus) [13] = assay: Observed clearance in mouse at 2 mg/kg, iv dosed as single administration; conditions: in vivo
mouse (Mus musculus) [14] = assay: AUC (0 to infinity) in mouse at 2 mg/kg, iv dosed as single administration; conditions: in vivo
mouse (Mus musculus) [15] = assay: AUC (0 to infinity) in mouse at 20 mg/kg, po dosed as single administration; conditions: in vivo
mouse (Mus musculus) [16] = assay: Observed volume of distribution at steady state in mouse at 2 mg/kg, iv dosed as single administration; conditions: in vivo, read-out: Vdss
[17] = Drug level in CD1 mouse liver at 20 mg/kg, po dosed as single administration measured after 1 to 8 hrs; format: ADME, organism-based; conditions: in vivo; method in brief: as §1
[18] = Drug level in CD1 mouse liver at 20 mg/kg, po dosed as single administration measured after 24 hrs; format: ADME, organism-based; conditions: in vivo; method in brief: as §1
Hepatitis B virus [19] = assay: Antiviral activity against HBV infected in human HepG2.2.15 cells assessed as reduction in cytoplasmic HBV-DNA replication at cytotoxic CC50 level incubated for 8 days by real-time PCR analysis; format: functional, organism-based; conditions: HepG2 2.2.15
mouse (Mus musculus) [20] = assay: Tmax in mouse at 2 mg/kg, iv dosed as single administration; conditions: in vivo
Hepatitis B virus [21] = assay: Antiviral activity against HBV infected in human HepG2.2.15 cells assessed as reduction in capsid associated DNAs at 1 uM by agarose gel electrophoresis method; format: functional, organism-based; conditions: HepG2 2.2.15; method in brief: as §3
Hepatitis B virus [22] = assay: Antiviral activity against HBV infected in human HepG2.2.15 cells assessed as reduction in capsid associated DNAs at 0.1 uM by agarose gel electrophoresis method; format: functional, organism-based; conditions: HepG2 2.2.15; method in brief: as §3
Hepatitis B virus [23] = assay: Antiviral activity against HBV infected in human HepG2.2.15 cells assessed as reduction in capsid formation; format: functional, organism-based; conditions: HepG2 2.2.15
Hepatitis B virus [24] = assay: Antiviral activity against HBV infected in human HepG2.2.15 cells assessed as reduction in capsid associated DNAs at 5 uM by agarose gel electrophoresis method; format: functional, organism-based; conditions: HepG2 2.2.15; method in brief: as §3

Row | SMILES | CC50 at 192 h [10] [nM] | pIC50 (Hepatitis B virus [11]; HepG2 2.2.15, 192 h) | IC90 (Hepatitis B virus [11]; HepG2 2.2.15, 192 h) [nM] | also measured
1 | N#Cc1ccc(Cn2nc(-c3cc(Cl)c(NCC(O)CO)nc3F)c3ccccc3c2=O)cc1 (configuration not stated) | > 100000 | 7.85 | 390 | concentration at 8 h [1]: 5950 ng/g; Kp at 8 h [2]: 4; Activity (Hepatitis B virus [3]): Dose-dependent effect; Activity (Hepatitis B virus [4]): Dose-dependent effect; Activity (Hepatitis B virus [5]): Active; Activity (Hepatitis B virus [6]): Dose-dependent effect; Activity (Hepatitis B virus [7]): Dose-dependent effect; log(activity) (Hepatitis B virus [8]): 2.67; Activity (Hepatitis B virus [9]): Active; half-life (mouse (Mus musculus) [12]): 2.52 h; clearance (mouse (Mus musculus) [13]): 4.1 mL/min/kg; AUC(0-inf) (mouse (Mus musculus) [14]): 8250 ng·h/mL; AUC(0-inf) (mouse (Mus musculus) [15]): 49800 ng·h/mL; Vd (mouse (Mus musculus) [16]): 0.766 L/kg
2 | COCCNc1ccc(-c2nn(Cc3ccc(C#N)cc3)c(=O)c3ccccc23)c(F)n1 | > 100000 | 6.37 | > 10000 | 
3 | N#Cc1ccc(Cn2nc(-c3ccc(F)nc3F)c3ccccc3c2=O)cc1 | > 100000 | 6.92 |  | Drug uptake [17]: Active; Drug uptake [18]: Not Active; Activity (Hepatitis B virus [3]): Dose-dependent effect; Activity (Hepatitis B virus [4]): Dose-dependent effect
4 | Cc1ccc(-c2nn(Cc3ccc(C#N)cc3)c(=O)c3ccccc23)c(F)n1 | > 100000 | 6.09 | > 10000 | 
5 | Cc1c(-c2ccc(F)nc2F)nn(Cc2ccc(Cl)cc2)c(=O)c1C | 52900 | 5.91 |  | 
6 | N#Cc1ccc(Cn2nc(-c3cc(Cl)c(NCCC(=O)O)nc3F)c3ccccc3c2=O)cc1 | > 100000 | 6.59 | 4020 | 
7 | O=C(O)c1cc(-c2ccc(F)nc2F)nn(Cc2ccc(Cl)cc2)c1=O | > 100000 |  |  | Activity (Hepatitis B virus [19]): inactive
8 | Cn1cc(-c2ccc(F)nc2F)nc(Cc2ccc(Cl)cc2)c1=O | > 100000 | 5.72 |  | 
9 | N#Cc1ccc(Cn2nc(-c3cc(Cl)c(NCCO)nc3F)c3ccccc3c2=O)cc1 | 32100 | 7.55 | 230 | Tmax (mouse (Mus musculus) [20]): 0.25 h; AUC (mouse (Mus musculus) [14]): 735 ng·h/mL; AUC(0-inf) (mouse (Mus musculus) [15]): 171 ng·h/mL; Vd (mouse (Mus musculus) [16]): 5.44 L/kg
10 | N#Cc1ccc(Cn2nc(-c3cc(Cl)c(NC[C@@H](O)CO)nc3F)c3ccccc3c2=O)cc1 | > 100000 | 8.10 | 240 | 
11 | COC(=O)c1cc(-c2ccc(F)nc2F)nn(Cc2ccc(Cl)cc2)c1=O | > 100000 |  |  | Activity (Hepatitis B virus [19]): inactive
12 | O=c1c(CO)cc(-c2ccc(F)nc2F)nn1Cc1ccc(Cl)cc1 | > 100000 | 6.77 |  | 
13 | Cc1cc(-c2ccc(F)nc2F)cn(Cc2ccc(Cl)cc2)c1=O | 90800 | 5.26 |  | 
14 | CN(C)CCNc1nc(F)c(-c2nn(Cc3ccc(C#N)cc3)c(=O)c3ccccc23)cc1Cl | 9760 | 6.59 | 870 | 
15 | COC(=O)CCNc1nc(F)c(-c2nn(Cc3ccc(C#N)cc3)c(=O)c3ccccc23)cc1Cl | > 100000 | 6.68 | 1140 | 
16 | N#Cc1ccc(Cn2nc(-c3ccc(N)nc3F)c3ccccc3c2=O)cc1 | > 100000 | 6.10 | > 10000 | 

Row | SMILES | CC50 at 192 h [10] [nM] | pIC50 (Hepatitis B virus [11]; HepG2 2.2.15, 192 h) | IC90 (Hepatitis B virus [11]; HepG2 2.2.15, 192 h) [nM] | also measured
17 | CC(=O)Nc1ccc(-c2nn(Cc3ccc(C#N)cc3)c(=O)c3ccccc23)c(F)n1 | > 100000 |  |  | IC90 (Hepatitis B virus [11]; HepG2 2.2.15): inactive; Activity (Hepatitis B virus [19]): inactive
18 | Cc1nc(-c2ccc(F)nc2F)cn(Cc2ccc(Cl)cc2)c1=O | > 100000 |  |  | Activity (Hepatitis B virus [19]): inactive
19 | N#Cc1ccc(Cn2nc(-c3cc(Cl)c(NC[C@H](O)CO)nc3F)c3ccccc3c2=O)cc1 | > 100000 | 7.66 | 1010 | 
20 | COc1cc(-c2ccc(F)nc2F)nn(Cc2ccc(Cl)cc2)c1=O | 92200 |  |  | Activity (Hepatitis B virus [19]): inactive
21 | O=c1c2ccccc2c(-c2ccc(F)nc2F)nn1Cc1ccc(Cl)cc1 | 36700 | 6.52 |  | 
22 | O=c1c(C2CC2)cc(-c2ccc(F)nc2F)nn1Cc1ccc(Cl)cc1 | 39800 | 4.45 |  | 
23 | COC(=O)C1=C(C)NC(c2ncc(F)cc2F)=N[C@H]1c1ccc(F)cc1Cl |  | 7.38 |  | Activity (Hepatitis B virus [21]): Active
24 | CNc1ccc(-c2nn(Cc3ccc(C#N)cc3)c(=O)c3ccccc23)c(F)n1 | > 100000 | 6.27 | > 10000 | 
25 | CC(C)c1cc(-c2ccc(F)nc2F)nn(Cc2ccc(Cl)cc2)c1=O | 56700 | 4.95 |  | 
26 | C=C1[C@H](CO)[C@@H](O)C[C@@H]1n1cnc2c(=O)[nH]c(N)nc21 |  |  |  | Activity (Hepatitis B virus [22]): Active; Activity (Hepatitis B virus [23]): inactive
27 | COc1ccccc1/C(Br)=C(/NC(=O)c1ccc([N+](=O)[O-])cc1)C(=O)N1CCCCC1 | > 20000 | 6.06 |  | Activity (Hepatitis B virus [24]): Active
28 | CCOc1ccc(-c2nn(Cc3ccc(C#N)cc3)c(=O)c3ccccc23)c(F)n1 | > 100000 | 5.68 | > 10000 | 
29 | COCCNc1nc(F)c(-c2nn(Cc3ccc(C#N)cc3)c(=O)c3ccccc23)cc1Cl | > 100000 | 7.42 | 350 | Activity (Hepatitis B virus [3]): Dose-dependent effect; Activity (Hepatitis B virus [4]): Dose-dependent effect; half-life (mouse (Mus musculus) [12]): 3.09 h; clearance (mouse (Mus musculus) [13]): 11.1 mL/min/kg; AUC(0-inf) (mouse (Mus musculus) [14]): 3070 ng·h/mL; AUC(0-inf) (mouse (Mus musculus) [15]): 850 ng·h/mL; Vd (mouse (Mus musculus) [16]): 3.09 L/kg
30 | O=c1c2c(c(-c3ccc(F)nc3F)nn1Cc1ccc(Cl)cc1)CCCC2 | 31000 | 5.84 |  | 
31 | CN(C)c1ccc(-c2nn(Cc3ccc(C#N)cc3)c(=O)c3ccccc23)c(F)n1 | 79200 | 6.28 | > 10000 | 
